Screening data from PubChem BioAssay.
RanGTP-Imp inh: inhibitors of RanGTP-importin-beta interaction, primary screen, biochemical, FRET, CFP-Ran, YFP-importin-beta, homogeneous; inhibition, % (test concentration not listed); cell-free CFP-Ran/YFP-importin-beta FRET ratio; 1.1% of 300,000 active;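 active = more than half of the replicate wells show a fall in the fluorescence ratio signal beyond about 16%, limit read from the data, passing the limit was not always enough; inconclusive = exactly half of the replicate wells pass the set limit; inactive = fewer than half of replicates pass the limit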
Runt-SMMHC FRET: Runt domain-CBFb-SMMHC interaction inhibition; Q01196+Q13951; Cerulean-Runt/Venus-CBFb-SMMHC FRET ratio 530/480, 1 h; inhibition, % at 20 µM; 0.74% of 220,000 active; AID 1434;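 active = mean inhibition across duplicate retests at 20 µM reaching about 50%, limit read from the data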;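 also: inhibitors lower the FRET ratio by blocking Runt binding to CBFb-SMMHC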
zVAD death inh: L929 zVAD cell death inhibition; AID 1377; 0.38% of 220,000 active; L929 zVAD necroptosis rescue, ATP luminescence, 24 h; with zVAD 60 µM; viability rescue, % at 10 µM;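 active = activation, scaled between plate controls, above about 75%, limit read from the data; inactive = activation under that limit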
Hck Nef HTS: human Hck-Nef kinase inhibition | inhibition, % at 20 µM | Recombinant Hck-YEEI plus Nef, Z-Lyte FRET kinase assay | AID 463187 | 0.68% of 220,000 active;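 active = Hck-Nef kinase inhibition above about 50%, limit read from the data; inactive = inhibition below that limit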
Target sequence (P08631 whole entry, looked up): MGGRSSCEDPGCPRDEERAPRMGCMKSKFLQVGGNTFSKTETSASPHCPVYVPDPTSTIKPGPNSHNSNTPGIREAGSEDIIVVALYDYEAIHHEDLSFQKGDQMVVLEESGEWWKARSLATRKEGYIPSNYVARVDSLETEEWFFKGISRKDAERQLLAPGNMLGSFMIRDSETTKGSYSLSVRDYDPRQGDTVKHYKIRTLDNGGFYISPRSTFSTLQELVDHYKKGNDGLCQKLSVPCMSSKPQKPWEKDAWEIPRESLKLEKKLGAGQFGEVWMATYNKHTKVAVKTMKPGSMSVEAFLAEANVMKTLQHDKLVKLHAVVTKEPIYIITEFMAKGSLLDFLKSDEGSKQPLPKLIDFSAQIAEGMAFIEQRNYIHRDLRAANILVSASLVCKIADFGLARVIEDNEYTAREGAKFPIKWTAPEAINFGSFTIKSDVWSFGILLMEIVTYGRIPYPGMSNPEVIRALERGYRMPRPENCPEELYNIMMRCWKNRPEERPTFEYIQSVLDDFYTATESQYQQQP
TNF death inh: blocks TNF-alpha induced death of Jurkat FADD-/- cells; Jurkat FADD-/- TNF necroptosis rescue, ATP luminescence, 24 h; 0 = TNF only, 100 = no-TNF cells; activation (protection from cell death), % at 10 µM; AID 463075; 0.068% of 220,000 active;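 active = activation, meaning protection from cell death, of at least 50% relative to plate controls; inactive = activation below 50%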;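 also: necroptosis triggered by 40 ng/mL TNF-alpha added together with compound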
Runt-CBFb FRET: blocks binding of human RUNX1 Runt domain to CBFb. AID 1496. Q01196+Q13951. inhibition, % at 20 µM. 0.46% of 220,000 active. Cerulean-Runt/Venus-CBFb FRET ratio 530/480, 1 h;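 active = inhibition over about 50% at 20 µM in the single-dose screen, limit read from the data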
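System: Cerulean-labeled Runt domain protein | Quantity: 100 nM of each labeled protein | Schedule: 1 h compound exposure, room temperature | Detection: Fluorescence energy transfer, 422 nm excitation, 530/480 nm emission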
YIC FRET counter: counter-screen: alters YIC FRET probe signal | 40% of 1,000 active | IC50, µM | shares compounds with RanGTP-Imp inh | Purified YIC probe, intramolecular FRET ratio YFP/CFP;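 active = fitted half-maximal inhibitory concentration no more than tenfold above the top dose tested; inconclusive = flat fit with 30 to 70% activity, or poor fit; inactive = half-maximal concentration beyond tenfold above the top dose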
Numbers stand for hits. Shown are actives, neighbours in structure and some others; about 2.1% of the full set was active somewhere.

CC(C)Sc1nc(N2CCOCC2)c2c(c1C#N)CC(C)(C)N(C)C2 was read as RanGTP-Imp inh 27, Runt-SMMHC FRET 79, zVAD death inh inactive, Hck Nef HTS inactive, TNF death inh inactive, Runt-CBFb FRET inactive and YIC FRET counter 39.
`COc1ccc(Cl)cc1-c1nc(SCC(N)=O)n[nH]1` gave RanGTP-Imp inh inactive, Runt-SMMHC FRET inactive, zVAD death inh inactive, Hck Nef HTS inactive, TNF death inh inactive and Runt-CBFb FRET inactive.
CCOC(=O)c1c(NC(=O)c2ccc(S(=O)(=O)N3CCOCC3)cc2)sc2c1CCN(C(C)C)C2 was read as RanGTP-Imp inh inactive.
`Nc1c(C(=O)Nc2ccccc2)c2nc3ccccc3nc2n1CCCN1CCOCC1` gave RanGTP-Imp inh 28, Runt-SMMHC FRET inactive, zVAD death inh inactive, Hck Nef HTS inactive, TNF death inh inactive, Runt-CBFb FRET inactive and YIC FRET counter 30.
Screening Cc1cc(NC(=O)c2c(F)c(F)c(F)c(F)c2F)no1 returned RanGTP-Imp inh 23, Runt-SMMHC FRET inactive, zVAD death inh inactive, Hck Nef HTS inactive, TNF death inh inactive, Runt-CBFb FRET inactive and YIC FRET counter inactive.
For Cc1ccc(C)c(CSc2ccc3nnc(-c4ccccn4)n3n2)c1 the results were RanGTP-Imp inh inactive, Runt-SMMHC FRET inactive, zVAD death inh inactive, Hck Nef HTS inactive, TNF death inh inactive and Runt-CBFb FRET inactive.
`O=C(O)C1C2CCC(C2)C1C(=O)NCCc1ccc(F)cc1` (stereo unspecified) gave RanGTP-Imp inh 21 and YIC FRET counter inactive.
`O=c1[nH]c2cc(Br)cnc2nc1/C=C(\O)c1ccc(F)cc1` gave RanGTP-Imp inh 18, Runt-SMMHC FRET inactive, zVAD death inh inactive, Hck Nef HTS inactive, TNF death inh inactive, Runt-CBFb FRET inactive and YIC FRET counter inactive.
Screening NCCCNc1ccc([N+](=O)[O-])cc1C(F)(F)F returned RanGTP-Imp inh inactive, Runt-SMMHC FRET inactive, zVAD death inh inactive, Hck Nef HTS inactive, TNF death inh inactive and Runt-CBFb FRET inactive.
`Cc1csc2ncnc(NC3CCN(Cc4ccccc4)CC3)c12` gave RanGTP-Imp inh 19, Runt-SMMHC FRET inactive, zVAD death inh inactive, Hck Nef HTS inactive, TNF death inh inactive, Runt-CBFb FRET inactive and YIC FRET counter inactive.
Nc1nonc1-n1nnc(C(=O)N/N=C/c2ccccc2)c1CSc1ccc(Cl)cc1 was read as RanGTP-Imp inh 17, Runt-SMMHC FRET inactive, zVAD death inh inactive, Hck Nef HTS inactive, TNF death inh inactive, Runt-CBFb FRET inactive and YIC FRET counter inactive.
For COC(=O)c1sccc1NC(=O)c1csc(C)c1 the results were RanGTP-Imp inh 19, Runt-SMMHC FRET inactive, zVAD death inh inactive, Hck Nef HTS inactive, TNF death inh inactive, Runt-CBFb FRET inactive and YIC FRET counter inactive.
`CCOc1ccc(OCc2ccc(C(=O)N(CC)CC)cc2)cc1` gave RanGTP-Imp inh 21, Runt-SMMHC FRET inactive, zVAD death inh inactive, Hck Nef HTS inactive, TNF death inh inactive, Runt-CBFb FRET inactive and YIC FRET counter inactive.
Cc1cccc(C)c1NC(=O)[C@@]1(CC(=O)O)CC(/C=C/c2ccccc2)=NO1 was read as RanGTP-Imp inh inactive.
Screening CCCCCN(C(=O)CN(C)Cc1ccc(OC)cc1OC)c1c(N)n(CCCC)c(=O)[nH]c1=O returned RanGTP-Imp inh 20, Runt-SMMHC FRET inactive, zVAD death inh inactive, Hck Nef HTS inactive, TNF death inh inactive, Runt-CBFb FRET inactive and YIC FRET counter inactive.
For CCC(C(=O)NN1C(=O)c2ccccc2C1=O)c1ccccc1 (stereo unspecified) the results were RanGTP-Imp inh inactive, Runt-SMMHC FRET inactive, zVAD death inh inactive, Hck Nef HTS inactive, TNF death inh inactive and Runt-CBFb FRET inactive.
Cn1cnc(S(=O)(=O)N2CCN(c3ccc(Cl)cc3)CC2)c1 was read as RanGTP-Imp inh 18 and YIC FRET counter inactive.
COc1ccc(NS(=O)(=O)c2cc(NC(=O)c3cccs3)ccc2N2CCOCC2)cc1 was read as RanGTP-Imp inh 16, Runt-SMMHC FRET inactive, zVAD death inh inactive, Hck Nef HTS inactive, TNF death inh inactive, Runt-CBFb FRET inactive and YIC FRET counter inactive.
`CSCCC(NC(=O)c1cccc(C)c1)C(=O)Nc1sccc1C(N)=O` (stereo unspecified) gave RanGTP-Imp inh inactive.
`C=CCOc1ccc(C2C(C(=O)c3cccs3)=C(O)C(=O)N2c2nnc(C)s2)cc1` (stereo unspecified) gave RanGTP-Imp inh inactive, zVAD death inh inactive, Hck Nef HTS inactive and TNF death inh inactive.
For COc1ccccc1/C=C/c1nc(C#N)c(N(C)C)o1 the results were RanGTP-Imp inh 28 and YIC FRET counter 13.
Screening CN(C)c1ccc(/C=C(\NC(=O)c2ccccc2)C(=O)NCc2ccncc2)cc1 returned RanGTP-Imp inh 23 and YIC FRET counter inactive.
`CCOC(=O)N1CCN(/C=C(\C#N)c2nc3ccccc3s2)CC1` gave RanGTP-Imp inh 21, Runt-SMMHC FRET inactive, zVAD death inh inactive, Hck Nef HTS inactive, TNF death inh inactive, Runt-CBFb FRET inactive and YIC FRET counter inactive.
Screening COc1cc(NC(=O)CN(C)S(=O)(=O)c2ccc3c(c2)CC(C)N3C(C)=O)cc(OC)c1 (stereo unspecified) returned RanGTP-Imp inh inactive.
Screening COc1ccc(Cl)cc1S(=O)(=O)Nc1noc2ccccc12 returned RanGTP-Imp inh 16 and YIC FRET counter inactive.
For CCOC(=O)CC(=O)NC1(Cc2ccc(O)cc2)CCCCC1 the results were RanGTP-Imp inh inactive, Runt-SMMHC FRET inactive, zVAD death inh inactive, Hck Nef HTS inactive, TNF death inh inactive and Runt-CBFb FRET inactive.
`CC1=NC(Nc2nc(C)c3ccccc3n2)=NC(C)(C)C1` gave RanGTP-Imp inh 30, Runt-SMMHC FRET inactive, zVAD death inh inactive, Hck Nef HTS inactive, TNF death inh inactive, Runt-CBFb FRET inactive and YIC FRET counter inactive.
Screening O=C(CSc1nc(-c2ccccc2)nc2c1Cc1ccccc1O2)Nc1ccc(C(=O)O)cc1 returned Runt-SMMHC FRET inactive, zVAD death inh inactive, Hck Nef HTS inactive, TNF death inh inactive and Runt-CBFb FRET inactive.
Screening O=[N+]([O-])c1nn(-c2ccccc2)[n+]([O-])c1N1CCN(c2ccccc2F)CC1 returned RanGTP-Imp inh inactive, Runt-SMMHC FRET inactive, zVAD death inh inactive, Hck Nef HTS inactive and TNF death inh inactive.
For Cc1ccc(C23CC4CC(CC(C(=O)N5CCN(C)CC5)(C4)C2)C3)cc1 the results were RanGTP-Imp inh inactive, Runt-SMMHC FRET inactive, zVAD death inh inactive, Hck Nef HTS inactive, TNF death inh inactive and Runt-CBFb FRET inactive.
`C[C@H]1CN([C@@H](C)CO)C(=O)c2cccc(NC(=O)c3ccc(-c4nccs4)cc3)c2O[C@H]1CN(C)C(=O)Nc1ccccc1` gave YIC FRET counter inactive.
